Measured values from ChEMBL document CHEMBL1122501, “Potential antiatherosclerotic agents. 2. (Aralkylamino)- and (alkylamino) benzoic acid analogues of cetaben” (1983).

Assays:
[1] = target: T1, Sterol O-acyltransferase 1 (Rattus norvegicus) (UniProt O70536); test: In vitro inhibitory activity against acyl coenzyme A:cholesterol acyltransferase (ACAT); set-up: concentration or dose not given beside the values; conditions: concentration not given here
T1 sequence (whole entry): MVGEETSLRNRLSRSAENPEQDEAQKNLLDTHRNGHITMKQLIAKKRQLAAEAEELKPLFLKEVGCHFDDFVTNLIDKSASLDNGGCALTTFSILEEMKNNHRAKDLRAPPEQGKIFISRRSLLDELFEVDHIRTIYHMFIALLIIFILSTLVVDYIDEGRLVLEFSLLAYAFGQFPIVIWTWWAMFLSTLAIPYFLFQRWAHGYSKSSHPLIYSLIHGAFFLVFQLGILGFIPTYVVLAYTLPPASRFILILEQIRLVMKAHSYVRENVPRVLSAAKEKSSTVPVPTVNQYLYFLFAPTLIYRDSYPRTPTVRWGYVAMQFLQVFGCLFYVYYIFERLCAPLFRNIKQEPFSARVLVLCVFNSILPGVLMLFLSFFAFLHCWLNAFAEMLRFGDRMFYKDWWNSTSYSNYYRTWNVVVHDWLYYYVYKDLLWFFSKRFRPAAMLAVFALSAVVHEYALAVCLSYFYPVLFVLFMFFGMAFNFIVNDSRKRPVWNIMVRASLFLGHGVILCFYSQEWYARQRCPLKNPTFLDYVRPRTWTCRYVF
Summary of the method: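 ACAT enzyme from rat adrenal homogenate in 0.2 M KH2PO4 buffer pH 7.4, 1000g 15 min 5 °C supernatant (microsomal fraction). Supernatant + BSA (50 mg/mL) + compound at final 5.2 μg/mL + buffer preincubated 10 min 37 °C; [14C]oleoyl-CoA (0.4 μCi) added, 30 min 37 °C. Lipids extracted, TLC; cholesteryl ester zone counted. Mean % inhibition vs no-compound control; Student's t test.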

Rattus norvegicus [2] = test: In vivo Triglyceride lowering activity at dose as 0.01 % of the diet; assay type: functional
Summary of the method: (§1)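 Male CFE or CD-1 Sprague-Dawley rats, 140-150 g; 8 per control group, 4 per test group. Compound mixed into ground chow (w/w) via MeOH-CHCl3 (1:3) solution, solvent evaporated; controls got solvent-treated chow. Fed ad libitum 5 days, food intake monitored, killed fed and bled. Serum sterols and triglycerides by adapted autoanalyzer methods; mean percent of control, Student's t test.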

Rattus norvegicus [3] = test: In vivo Sterol lowering activity at dose as 0.03 % of the diet; assay type: functional; summary of the method: as §1
Rattus norvegicus [4] = test: In vivo triglyceride lowering activity dosed at 0.10 % of the diet; assay type: functional; summary of the method: as §1
Rattus norvegicus [5] = test: In vivo triglyceride lowering activity, dosed at 0.03 % of the diet; assay type: functional; summary of the method: as §1
Rattus norvegicus [6] = test: In vivo sterol lowering activity dosed at 0.10 % of the diet; assay type: functional; summary of the method: as §1
Rattus norvegicus [7] = test: In vivo Sterol lowering activity at dose as 0.01 % of the diet; assay type: functional; summary of the method: as §1
Rattus norvegicus [8] = test: In vivo triglyceride lowering activity dosed at 0.05 % of the diet; assay type: functional; summary of the method: as §1
Rattus norvegicus [9] = test: In vivo Sterol lowering activity at dose as 0.05 % of the diet.; assay type: functional; summary of the method: as §1
Rattus norvegicus [10] = test: In vivo Triglyceride lowering activity at dose as 0.017 % of the diet.; assay type: functional; summary of the method: as §1
Rattus norvegicus [11] = test: In vivo Sterol lowering activity at dose as 0.10 % of the diet.; assay type: functional; summary of the method: as §1
Rattus norvegicus [12] = test: In vivo Sterol lowering activity at dose as 0.017 % of the diet.; assay type: functional; summary of the method: as §1
Rattus norvegicus [13] = test: In vivo Triglyceride lowering activity at dose as 0.025 % of the diet; assay type: functional; summary of the method: as §1
Rattus norvegicus [14] = test: In vivo Sterol lowering activity at dose as 0.025 % of the diet.; assay type: functional; summary of the method: as §1
Rattus norvegicus [15] = test: In vivo triglyceride lowering activity, dosed at 0.10 % of the diet.; assay type: functional; summary of the method: as §1
Rattus norvegicus [16] = test: In vivo Triglyceride lowering activity at dose as 0.05 % of the diet.; assay type: functional; summary of the method: as §1
Rattus norvegicus [17] = test: In vivo Sterol lowering activity at dose as 0.025 % of the diet; assay type: functional; summary of the method: as §1
Rattus norvegicus [18] = test: In vivo Triglyceride lowering activity at dose as 0.025% of the diet; assay type: functional; summary of the method: as §1
Rattus norvegicus [19] = test: In vivo Sterol lowering activity at dose as 0.05 % of the diet; assay type: functional; summary of the method: as §1

Row | Compound | inhibition [1] [%] | serum triglycerides, percent of control (Rattus norvegicus [4]) [%] | serum sterol, percent of control (Rattus norvegicus [6]) [%] | Diet (Rattus norvegicus [8]) [%] | Diet (Rattus norvegicus [9]) [%] | serum sterol, percent of control (Rattus norvegicus [11]) [%] | Diet (Rattus norvegicus [13]) [%] | Diet (Rattus norvegicus [14]) [%] | further results
1 | O=C(O)c1ccc(NCCCCCCCCc2ccccc2)cc1 | < 35 | 74 | 84 |  |  |  |  |  | Diet (Rattus norvegicus [2]): <54%; Diet (Rattus norvegicus [3]): <78%; serum triglycerides, percent of control (Rattus norvegicus [5]): 56%; Diet (Rattus norvegicus [7]): 90%
2 | CCCCCCCCCCCc1nc(CNc2ccc(C(=O)O)cc2)c[nH]1.Cl | 19 | <70 | 100 |  |  |  |  |  | Diet (Rattus norvegicus [2]): 79%; Diet (Rattus norvegicus [3]): 93%; serum triglycerides, percent of control (Rattus norvegicus [5]): <71%; Diet (Rattus norvegicus [7]): 99%
3 | O=C(O)c1ccc(NCCc2cccc3ccccc23)cc1 |  | 63 |  | 67 | 108 | 93 |  |  | Diet (Rattus norvegicus [10]): 89%; Diet (Rattus norvegicus [12]): 108%
4 | CCCCCCCCc1ccc(CCCNc2ccc(C(=O)O)cc2)s1 | < 27 | <57 | <78 |  |  |  |  |  | Diet (Rattus norvegicus [2]): 76%; Diet (Rattus norvegicus [3]): <92%; serum triglycerides, percent of control (Rattus norvegicus [5]): 72%; Diet (Rattus norvegicus [7]): 88%
5 | CCOC(=O)c1ccc(NCCCc2ccccc2OC)cc1 | 64 |  |  |  | 107 | 107 | 61 | 96 | Diet (Rattus norvegicus [15]): 74%; Diet (Rattus norvegicus [16]): 66%
6 | O=C(O)c1ccc(NCCc2ccc(F)cc2)cc1 | 0 | 54 |  | 50 | 86 | 91 | 72 | 104 | 
7 | CCOC(=O)c1ccc(NCc2ccccc2)cc1 | 45 |  | 86 |  |  |  |  |  | Diet (Rattus norvegicus [15]): 78%; Diet (Rattus norvegicus [10]): 97%; serum triglycerides, percent of control (Rattus norvegicus [5]): 88%; Diet (Rattus norvegicus [19]): 90%; Diet (Rattus norvegicus [12]): 108%
8 | CCOC(=O)c1ccc(NCCCc2ccccc2)cc1 | 61 | 57 | 79 | 56 |  |  | 77 | 94 | Diet (Rattus norvegicus [19]): 77%
9 | O=C(O)c1ccc(NCCCc2ccc(OCc3ccccc3)cc2)cc1 | 2 | 60 |  | 69 | 96 | 93 | 67 | 90 | 
10 | O=C(O)c1ccc(NCc2ccc(-c3ccccc3)cc2)cc1 | 7 | 42 |  | 70 | 98 | 90 | 61 | 98 | 

Further lines, with some results ahead:

Row | inhibition [1] [%] | Compound | serum triglycerides, percent of control (Rattus norvegicus [4]) [%] | serum sterol, percent of control (Rattus norvegicus [6]) [%] | Diet (Rattus norvegicus [8]) [%] | Diet (Rattus norvegicus [9]) [%] | serum sterol, percent of control (Rattus norvegicus [11]) [%] | Diet (Rattus norvegicus [13]) [%] | Diet (Rattus norvegicus [14]) [%] | further results
11 | 50 | CCOC(=O)c1ccc(NCCCc2ccc(OCc3ccccc3)cc2)cc1 | 56 |  | 46 | 86 |  | 56 | 86 | Diet (Rattus norvegicus [11]): 96%
12 | < 24 | O=C(O)c1ccc(NCCCCCCCCCCCc2ccccc2)cc1 | <74 | <83 | <69 |  |  |  |  | Diet (Rattus norvegicus [17]): 83%; Diet (Rattus norvegicus [18]): <68%; Diet (Rattus norvegicus [19]): <76%
13 | 5 | COc1ccc(CNc2ccc(C(=O)O)cc2)cc1 | 60 |  |  | 95 | 94 | 69 | 91 | Diet (Rattus norvegicus [16]): 76%
14 | 9 | O=C(O)c1ccc(NCCc2ccccc2)cc1 | 48 | 88 |  | 84 |  | 64 | 90 | Diet (Rattus norvegicus [16]): 70%
15 | 49 | CCOC(=O)c1ccc(NCc2ccc(OC)cc2)cc1 | 48 |  | 62 | 92 | 94 | 73 | 95 | 
